Compound activity: PubChem, The Scripps Research Institute Molecular Screening Center
An excerpt weighted towards active compounds, which were near 0.75% of everything screened.
ZTA counter: blocks Epstein-Barr virus ZTA, an EBNA-1 counter-screen; P03206; ZTA-DNA binding, fluorescence polarization; inhibition, % at 11 µM; 0.15% of 320,000 active; AID 2234; in the data active = inhibition above about 33%
Target sequence (P03206 whole entry, looked up): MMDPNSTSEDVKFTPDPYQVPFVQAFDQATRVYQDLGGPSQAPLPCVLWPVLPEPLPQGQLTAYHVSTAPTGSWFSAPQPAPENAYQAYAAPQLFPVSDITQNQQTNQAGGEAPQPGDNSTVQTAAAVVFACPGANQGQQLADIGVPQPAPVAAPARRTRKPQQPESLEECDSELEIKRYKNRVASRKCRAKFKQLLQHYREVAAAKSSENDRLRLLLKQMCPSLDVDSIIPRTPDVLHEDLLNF
ARFGAP1 inh: inhibitors of rat ARFGAP1 GAP activity, primary screen, biochemical, fluorescence polarization, GDP tracer. ADP-ribosylation factor GTPase-activating protein 1 (Rattus norvegicus), Q62848. Arfgap1-stimulated ARF1 GTP hydrolysis, GDP FP detection. inhibition, % at 16.5 µM. 0.26% of 360,000 active. AID 651572, 2012;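 active = inhibition above a per-plate limit, mean inhibition of low control wells plus 3 SD, cut at about 25% in these data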
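Assay system: Rat Arfgap1 GAP domain (His6, aa 1-136), purified enzyme | Buffer or medium: HEPES 25 mM pH 7.5, NaCl 150 mM, MgCl2, DTT | Schedule: GTP hydrolysis reaction 2 h at 25 °C | Signal: FP of antibody-bound GDP Alexa 633 tracer, ex 620/em 688 nm | Measure: Percent inhibition of Arfgap1-stimulated GTP hydrolysis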
ASAP1 inh: inhibitors of human ASAP1 ArfGAP activity, primary screen, biochemical, fluorescence polarization; ASAP1-stimulated ARF1 GTP hydrolysis, GDP FP detection; AID 624377, 2012; 0.19% of 360,000 active; inhibition, % at 16.5 µM; Arf-GAP with SH3 domain, ANK repeat and PH domain-containing protein 1 (Homo sapiens), …; in the data active = inhibition above about 25%
Target sequence (Q9ULH1 325-724 limits assumed): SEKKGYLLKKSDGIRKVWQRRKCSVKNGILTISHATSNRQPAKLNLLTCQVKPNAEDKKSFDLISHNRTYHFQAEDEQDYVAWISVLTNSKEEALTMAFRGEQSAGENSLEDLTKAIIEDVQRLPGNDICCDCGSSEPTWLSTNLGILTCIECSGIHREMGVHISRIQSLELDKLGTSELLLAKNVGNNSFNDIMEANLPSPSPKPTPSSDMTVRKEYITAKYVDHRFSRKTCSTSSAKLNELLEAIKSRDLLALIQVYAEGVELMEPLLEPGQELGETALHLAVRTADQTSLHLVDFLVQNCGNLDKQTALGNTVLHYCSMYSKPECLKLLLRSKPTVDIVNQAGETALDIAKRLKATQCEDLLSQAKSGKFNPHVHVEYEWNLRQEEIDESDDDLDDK
EBNA-1 inhibitor: EBNA-1 DNA-binding inhibitors, primary screen, biochemical, fluorescence polarization; inhibition, % at 14.8 µM; 0.34% of 300,000 active; in the data active = inhibition above about 28%
EBNA-1 inh conf: EBNA-1 DNA-binding inhibitors, retest, confirmation, biochemical, fluorescence polarization, triplicate; shares compounds with EBNA-1 inhibitor; Recombinant EBNA-1 DBD, Cy5-DNA fluorescence polarization; inhibition, % at 14.8 µM; 35% of 830 active;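 active = mean inhibition across replicates above a set limit taken from the earlier primary screen, cut at about 28% in these data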
ZTA counter trip: EBV Zta DNA binding inhibitors, counter-screen for EBNA-1 inhibitor project, biochemical, fluorescence polarization, triplicate; shares compounds with EBNA-1 inhibitor; Zta-ZRE DNA binding, Cy5 fluorescence polarization; inhibition, % at 11.1 µM; 830 tested, under 10 active;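 active = mean inhibition over triplicates above a set limit taken from the primary EBNA-1 screen, cut at about 37% in these data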;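 note: purified full length Zta protein with Cy5 labeled ZRE DNA probe; inhibitors lower polarization by freeing the labeled DNA probe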
Each line names hits and unclear results; the compound was inactive in the other large screens (follow-up assays come after a bar, where shown).

CC(C)C[C@H]1COc2cc(Br)ccc2S(=O)(=O)N1Cc1ccc(Cl)cc1	none (no result: ZTA counter, EBNA-1 inhibitor)
O=C(N/N=C/c1ccc(OCC(=O)N2CCOCC2)cc1)c1ccccc1Cl	none
Cc1cc(Nc2cc(F)c(F)c(F)c2)cc(=O)n1-c1cc(F)c(F)c(F)c1	none (no result: ZTA counter, EBNA-1 inhibitor)
COc1ccc(NC(=S)N(CCc2c(C)[nH]c3ccc(C)cc23)Cc2cccs2)cc1	none
Cc1cccc(N2CCN(S(=O)(=O)c3ccc4c(c3)n(C)c(=O)c(=O)n4C)CC2C)c1 (configuration not stated)	EBNA-1 inhibitor 35 | EBNA-1 inh conf inactive | ZTA counter trip inactive
CS(=O)(=O)N(CC(=O)N/N=C/c1ccc(OCC(=O)N2CCOCC2)cc1)c1ccccc1Cl	EBNA-1 inhibitor 36 | EBNA-1 inh conf inactive | ZTA counter trip inactive
O=C(OCCN1C(=O)c2ccccc2C1=O)c1ccccc1	EBNA-1 inhibitor 46 | EBNA-1 inh conf inactive | ZTA counter trip inactive
COC(=O)C1=C(C)N(C)C(=NCc2ccccc2)NC1CCc1ccccc1 (configuration not stated)	none (no result: ZTA counter, EBNA-1 inhibitor)
COc1ccc2nc(Nc3nc(CSc4nc5ccccc5s4)cc(=O)[nH]3)nc(C)c2c1	none (no result: ARFGAP1 inh, ASAP1 inh)
CCCCCCCCN1C(=O)[C@@H](CC(=O)N2CCOCC2)C[C@@]2(C(=O)OC)C1=C[C@H](C1CCCC1)O[C@@H]2C	none (no result: ZTA counter, EBNA-1 inhibitor)
CCS(=O)(=O)N(C)C[C@@H]1OCc2ccccc2-c2c(n(C)c3ccccc23)C(=O)N([C@H](C)CO)C[C@@H]1C	none (no result: ZTA counter, EBNA-1 inhibitor)
O=C(O)c1ccc(/C=C/c2ccc3cccc(O)c3n2)cc1	none (no result: ZTA counter, EBNA-1 inhibitor)
CN(NC(=O)C(=O)NCc1ccco1)C(=O)NC1CCCCC1	none (no result: ZTA counter, EBNA-1 inhibitor)
COC(=O)[C@]12C[C@H](CC(=O)N3CCSCC3)C(=O)N(Cc3ccc4c(c3)OCO4)C1=C[C@H](C(C)(C)C)O[C@@H]2C	none (no result: ZTA counter, EBNA-1 inhibitor)
COCc1cc(N2CCNC[C@H]2C)ccc1N1CCN(Cc2ccccc2)[C@@H](C)C1	none (no result: ZTA counter, EBNA-1 inhibitor)
Cc1cc(C(=O)O)ccc1-n1c(C)cc(C=C2C(=O)c3ccccc3C2=O)c1C	none
COc1cccc(Nc2nnc(SCn3nnc4ccccc4c3=O)s2)c1	EBNA-1 inhibitor 43 | EBNA-1 inh conf 38 | ZTA counter trip inactive
Cc1cccc(C(=O)Oc2ccccc2/C=N/Nc2ccc([N+](=O)[O-])cc2)c1	EBNA-1 inhibitor 34 | EBNA-1 inh conf 41 | ZTA counter trip inactive
N#Cc1c2c(c(Nc3ccc(O)cc3)n3c1nc1ccccc13)CCC2	EBNA-1 inhibitor 39 | EBNA-1 inh conf inactive | ZTA counter trip inactive
N#CCC(=N)N1CCN(c2cccc(Cl)c2)CC1	EBNA-1 inhibitor 45 | EBNA-1 inh conf inactive | ZTA counter trip inactive
COc1ccc(-c2cc(C(=O)Nc3c(C)nn(Cc4ccccc4Cl)c3C)no2)cc1	EBNA-1 inhibitor 49 | EBNA-1 inh conf 41 | ZTA counter trip inactive
COC(=O)[C@]12C[C@H](CC(=O)NCc3cccs3)C(=O)N(Cc3ccccc3)C1=C[C@H](C(C)(C)C)O[C@@H]2C	none (no result: ZTA counter, EBNA-1 inhibitor)
Cc1ccc2nc(SCC(=O)NCc3cccs3)c(C#N)cc2c1	EBNA-1 inhibitor 33 | EBNA-1 inh conf inactive | ZTA counter trip inactive
Cc1csc(NC(=O)COc2ccc3c(C)cc(=O)oc3c2)n1	EBNA-1 inhibitor 44 | EBNA-1 inh conf 47 | ZTA counter trip inactive
O=C(N/N=C/c1ccc(F)cc1)c1cc(-c2ccc3c(c2)OCO3)n[nH]1	EBNA-1 inhibitor 32 | EBNA-1 inh conf inactive | ZTA counter trip inactive
O=C1N=C(N2CCN(c3ccccc3)CC2)S/C1=C\c1cn[nH]c1-c1ccccc1	EBNA-1 inhibitor 138 | EBNA-1 inh conf 34 | ZTA counter trip inactive
Cc1cc(C)nc(OC(C(=O)O)C(OCCc2ccccc2)(c2ccccc2)c2ccccc2)n1 (configuration not stated)	EBNA-1 inhibitor 28 | EBNA-1 inh conf inactive | ZTA counter trip inactive
COc1ccc(-c2cc(C(=O)Nc3cnn(Cc4ccccc4C)c3)no2)cc1OC	EBNA-1 inhibitor 36 (no result: ARFGAP1 inh, ASAP1 inh) | EBNA-1 inh conf inactive | ZTA counter trip inactive
CCc1ccccc1N(C)S(=O)(=O)c1ccc2[nH]cc(C(=O)N3CCc4ccccc43)c(=O)c2c1	EBNA-1 inhibitor 28 | EBNA-1 inh conf inactive | ZTA counter trip inactive
CCOc1ccc(-n2c(=O)c3sccc3n(CC(=O)Nc3cccc(OC)c3)c2=O)cc1	EBNA-1 inhibitor 52 | EBNA-1 inh conf 31 | ZTA counter trip inactive
COc1ccc(NC(=O)CSc2nc3nc(C)cc(C)c3c(=O)[nH]2)cc1	EBNA-1 inhibitor 61 | EBNA-1 inh conf inactive | ZTA counter trip inactive
Cc1ccc(N2CCN(C3=NC(=O)/C(=C\c4cn[nH]c4-c4ccccc4)S3)CC2)cc1	EBNA-1 inhibitor 93 | EBNA-1 inh conf 43 | ZTA counter trip inactive
COc1ccc(CCn2c(SCC(=O)Nc3cc(C)on3)nc3ccccc3c2=O)cc1OC	none
Cc1ccc(OCC(=O)Nc2ccc(S(=O)(=O)Nc3ccccn3)cc2)cc1C	EBNA-1 inhibitor 43 | EBNA-1 inh conf inactive | ZTA counter trip inactive
COc1ccc(Nc2nc(N(C)c3ccccc3)nc(N)c2[N+](=O)[O-])cc1	EBNA-1 inhibitor 34 | EBNA-1 inh conf 40 | ZTA counter trip inactive
O=C(C(=O)N1CCC(CNC(=O)C2COc3ccccc3O2)CC1)c1cc2ccccc2o1 (configuration not stated)	none (no result: ZTA counter, EBNA-1 inhibitor)
N#C/C(=C\c1cn(Cc2ccccc2C#N)c2ccccc12)C(=O)NCc1cccs1	EBNA-1 inhibitor 31 | EBNA-1 inh conf inactive | ZTA counter trip inactive
CCNC(=S)NNC(=O)c1ccccn1	none
COc1cc(NC(=S)NC(=O)c2cc(C)cc(C)c2)ccc1NC(=O)c1cccs1	EBNA-1 inhibitor 70 | EBNA-1 inh conf inactive | ZTA counter trip inactive
O=C(NCC1CCN(C(=O)C(=O)c2cccs2)CC1)c1ccc2ccccc2c1	none (no result: ZTA counter, EBNA-1 inhibitor)
COCCCNC(=O)C(=O)Nc1cc2c3c(c1)CCC(=O)N3CCC2	none
COc1ccc(C(=O)NCC2CCN(C(=O)C(=O)c3cccs3)CC2)cc1	none (no result: ZTA counter, EBNA-1 inhibitor)
COC(=O)[C@]12C[C@H](CC(=O)NCCCN3CCCC3=O)C(=O)N(CCC3=CCCCC3)C1=C[C@H](C(C)(C)C)O[C@@H]2C	none (no result: ZTA counter, EBNA-1 inhibitor)
COc1ccccc1-c1ccc([C@@H]2C[C@H]3[C@H](CON3C)CN2CC2CCCCC2)cc1	none (no result: ZTA counter, EBNA-1 inhibitor)
Cc1cccc(N2CCN(C3=NC(=O)/C(=C\c4cn[nH]c4-c4ccccc4)S3)CC2)c1	EBNA-1 inhibitor 67 | EBNA-1 inh conf 29 | ZTA counter trip inactive
Cc1cc(Oc2cccc3c2S(=O)(=O)N([C@H](C)c2ccccc2)C[C@@H](COCc2ccccc2)O3)cc(C)c1C	none (no result: ZTA counter, EBNA-1 inhibitor)
CN(C)c1ccc(/C=C(\C#N)C(=O)NCc2ccco2)cc1	EBNA-1 inhibitor 44 (no result: ARFGAP1 inh, ASAP1 inh) | EBNA-1 inh conf 69 | ZTA counter trip inactive
